Data published in the array DNA melting data of Ke et al. (doi:10.1101/2024.01.08.574731).

Columns and labels:
[1] = melting temperature; fluorescence melt of hairpins on a sequencing array, two-state fit, raised by 9.35 °C to match UV melts; conditions: sodium 0.088 M
In short: (§1)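 With Cy3 and quencher oligos annealed, library hairpins on a sequenced MiSeq flow cell were imaged for Cy3 fluorescence in 50 mM Na-HEPES pH 8.0, 25 mM NaCl, in 2.5 °C steps up to 60 °C. Melting temperature and folding enthalpy were derived from bootstrapped two-state fits of signals normalised to pre-quench Cy3 and to control constructs. Four replicates were combined by inverse variance, with fitted temperatures raised by 9.35 °C to match UV melts.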

[2] = folding enthalpy; higher = less favourable; fluorescence melt of hairpins on a sequencing array, two-state fit; conditions: sodium 0.088 M
In short: as §1

Sequence	Tm [1]	folding enthalpy [2]
GCGACTGGAAACGGTCGC (((((.(....).)))))	64.7 °C	-46.3 kcal/mol
GCGACTGGTCGC ((((....))))	60.3 °C	-38.1 kcal/mol
GCGAGACCGAAAGGTCGC (((..(((....))))))	59.1 °C	-10.3 kcal/mol
GCGAGACCTCGC ((((....))))	56.5 °C	-13.8 kcal/mol
GCGAGACGAAAGTCCCGC (((.(((....))).)))	59 °C	-35.6 kcal/mol
GCGAGACGTCGC ((((....))))	52.9 °C	-8.79 kcal/mol
GCGAGAGCGAAAGCTCGC (((..(((....))))))	65.6 °C	-9.94 kcal/mol
GCGAGCATTCGC ((((....))))	57.1 °C	-27.1 kcal/mol
GCGAGCCATCGC ((((....))))	57.2 °C	-28.4 kcal/mol
GCGAGCGAAAGCTGGCGC ((((((....)))..)))	68.7 °C	-25 kcal/mol
GCGAGCGAAAGCTTCCGC ((((((....)))..)))	44.2 °C	-16.6 kcal/mol
GCGAGCGATCGC ((((....))))	53.5 °C	-25.3 kcal/mol
GCGAGCGCTCGC ((((....))))	65 °C	-46.8 kcal/mol
GCGAGCGGAAACGCTCAC (.(((((....))))).)	50.6 °C	-12.3 kcal/mol
GCGAGCGTTCGC ((((....))))	49 °C	-14.2 kcal/mol
GCGAGGAATCGC ((((....))))	54.6 °C	-20.5 kcal/mol
GCGAGGCGAAAGCAACGC (((..((....))..)))	61.8 °C	-21.6 kcal/mol
GCGAGGCGAAAGCAGCGC (((..((....))..)))	68.9 °C	-29.9 kcal/mol
GCGAGGCGAAAGCTTGGC ((.(.((....)).).))	46.1 °C	-12.1 kcal/mol
GCGAGGCGAAAGCTTTGC ((.(.((....)).).))	51.5 °C	-20.3 kcal/mol
GCGAGGCTTCGC ((((....))))	66.7 °C	-17.9 kcal/mol
GCGAGGGTCGC ((((...))))	62 °C	-7.26 kcal/mol
GCGAGGTGTCGC ((((....))))	65.7 °C	-5.64 kcal/mol
GCGAGTAATCGC ((((....))))	58.6 °C	-20.9 kcal/mol
GCGAGTCCTCGC ((((....))))	56.2 °C	-30.2 kcal/mol

Sequence	Tm [1]	folding enthalpy [2]
GCGAGTCGAAAGACACGC (((.(((....))).)))	66.6 °C	-38.4 kcal/mol
GCGAGTGGAAACACTCAC (.(((((....))))).)	45.7 °C	-14 kcal/mol
GCGAGTGGAAACGTTCGC ((((..(....)..))))	45.5 °C	-24.6 kcal/mol
GCGAGTTGTCGC ((((....))))	50.9 °C	-15.5 kcal/mol
GCGATACCTCGC ((((....))))	51.4 °C	-24.9 kcal/mol
GCGATAGGTCGC ((((....))))	51.4 °C	-24.5 kcal/mol
GCGATATCTCGC ((((....))))	48.5 °C	-20.5 kcal/mol
GCGATATGTCGC ((((....))))	55 °C	-26.4 kcal/mol
GCGATCAATCGC ((((....))))	51.1 °C	-24.9 kcal/mol
GCGATCACTCGC ((((....))))	47.2 °C	-26 kcal/mol
GCGATCAGTCGC ((((....))))	49.3 °C	-23.2 kcal/mol
GCGATCCGAAAGGAACGC (((.(((....))).)))	66.8 °C	-40 kcal/mol
GCGATCGAAAGATTGCGC ((((((....)))..)))	57.2 °C	-39.6 kcal/mol
GCGATCGCTCGC ((((....))))	49.6 °C	-24.2 kcal/mol
GCGATCTGTCGC ((((....))))	51.6 °C	-33.5 kcal/mol
GCGATGCGAAAGCAATGC ((..(((....)))..))	53.1 °C	-18.2 kcal/mol
GCGATGCGAAAGCAGGGC ((..(((....)))..))	61.4 °C	-20.4 kcal/mol
GCGATGCGAAAGCGTTGC ((.(.((....)).).))	57.2 °C	-25.9 kcal/mol
GCGATTAATCGC ((((....))))	56.1 °C	-29.4 kcal/mol
GCGATTCGAAAGAACGC (((.(((....))))))	52.8 °C	-30.2 kcal/mol
GCGATTGATCGC ((((....))))	53.1 °C	-31.5 kcal/mol
GCGATTGGAAACAATCAC (.(((((....))))).)	40 °C	-19.7 kcal/mol
GCGATTGGAAACAATCGC (((((((....)))))))	69 °C	-39.5 kcal/mol
GCGATTGGAAACAGTCGC ((((.((....)).))))	54.2 °C	-42 kcal/mol
